{"source": "ChEMBL document CHEMBL4354828", "about": "“Discovery of Taniborbactam (VNRX-5133): A Broad-Spectrum Serine- and Metallo-β-lactamase Inhibitor for Carbapenem-Resistant Bacterial Infections” (J Med Chem, 2020)", "key": {"[1]": {"test_system": "Klebsiella pneumoniae", "experiment": "Inhibition of VIM-4 in Klebsiella pneumoniae assessed as meropenem antibacterial activity at 4 ug/ml after 16 to 20 hrs by CLSI-based microbroth dilution method (Rvb >= […] ug/ml)"}, "[2]": {"test_system": "Pseudomonas aeruginosa", "experiment": "Inhibition of KPC-2/PDC-42 in Pseudomonas aeruginosa CDC-0356 assessed as cefepime antibacterial activity at 8 ug/ml after 16 to 20 hrs by CLSI-based microbroth dilution method (Rvb > […] ug/ml)"}, "[3]": {"test_system": "Klebsiella pneumoniae", "experiment": "Inhibition of OXA-48 in Klebsiella pneumoniae assessed as meropenem antibacterial activity at 4 ug/ml after 16 to 20 hrs by CLSI-based microbroth dilution method (Rvb >= […] ug/ml)"}, "[4]": {"test_system": "Escherichia coli", "experiment": "Inhibition of NDM in Escherichia coli CDC-0452 assessed as meropenem antibacterial activity at 4 ug/ml after 16 to 20 hrs by CLSI-based microbroth dilution method (reference value: […] ug/ml)"}, "[5]": {"test_system": "Klebsiella pneumoniae ATCC BAA-1705", "experiment": "Inhibition of KPC-2 in Klebsiella pneumoniae ATCC BAA 1705 assessed as meropenem antibacterial activity at 4 ug/ml after 16 to 20 hrs by CLSI-based microbroth dilution method (reference value: […] ug/ml)"}, "[6]": {"test_system": "Klebsiella pneumoniae", "experiment": "Inhibition of OXA-232/OXA-9/TEM-1A/CTX-M-15/OXA-1 in Klebsiella pneumoniae CDC-0066 assessed as cefepime antibacterial activity at 8 ug/ml after 16 to 20 hrs by CLSI-based microbroth dilution method (Rvb > […] ug/ml)"}, "[7]": {"test_system": "Escherichia coli", "experiment": "Inhibition of NDM-1/CMY-6/OXA-1 in Escherichia coli CDC-0055 assessed as meropenem antibacterial activity at 4 ug/ml after 16 to 20 hrs by CLSI-based microbroth dilution method (reference value: […] ug/ml)"}, "[8]": {"test_system": "Klebsiella pneumoniae ATCC BAA-1705", "experiment": "Inhibition of KPC-2 in Klebsiella pneumoniae ATCC BAA 1705 assessed as cefepime antibacterial activity at 8 ug/ml after 16 to 20 hrs by CLSI-based microbroth dilution method", "outline": "(§1)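 MDR β-lactamase-producing Gram-negative clinical isolates. […] MIC was reported as the inhibitor concentration that restores the partner's antibacterial activity.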"}, "[9]": {"test_system": "Klebsiella pneumoniae", "experiment": "Inhibition of VIM-27/CTX-M-15/SHV-11/OXA-1 in Klebsiella pneumoniae CDC-0040 assessed as cefepime antibacterial activity at 8 ug/ml after 16 to 20 hrs by CLSI-based microbroth dilution method"}, "[10]": {"experiment": "Inhibition of bacterial AmpC using nitrocefin as substrate preincubated for 15 mins followed by susbtrate addition and measured after 10 mins by spectrophotometric method", "parameters": "species or system Bacteria"}, "[11]": {"test_system": "Escherichia coli", "experiment": "Inhibition of NDM-1/CMY-6/OXA-1 in Escherichia coli CDC-0055 assessed as piperacillin antibacterial activity at 16 ug/ml after 16 to 20 hrs by CLSI-based microbroth dilution method", "outline": "as §1"}, "[12]": {"test_system": "Escherichia coli", "experiment": "Inhibition of NDM-1/CMY-6/OXA-1 in Escherichia coli CDC-0055 assessed as cefepime antibacterial activity at 8 ug/ml after 16 to 20 hrs by CLSI-based microbroth dilution method", "outline": "as §1"}, "[13]": {"test_system": "Pseudomonas aeruginosa", "experiment": "Inhibition of KPC-2/PDC-42 in Pseudomonas aeruginosa CDC-0356 assessed as piperacillin antibacterial activity at 16 ug/ml after 16 to 20 hrs by CLSI-based microbroth dilution method (Rvb > […] ug/ml)"}, "[14]": {"target": "Beta-lactamase VIM-2 (Pseudomonas aeruginosa) (UniProt Q9K2N0)", "experiment": "Inhibition of VIM-2 in Pseudomonas aeruginosa assessed as meropenem antibacterial activity at 4 ug/ml after 16 to 20 hrs by CLSI-based microbroth dilution method (Rvb >= […] ug/ml)"}, "[15]": {"experiment": "Inhibition of bacterial KPC-2 using imipenem as substrate preincubated for 15 mins followed by susbtrate addition and measured after 10 mins by spectrophotometric method", "parameters": "species or system Bacteria"}, "[16]": {"test_system": "Pseudomonas aeruginosa", "experiment": "Inhibition of VIM in Pseudomonas aeruginosa CDC-0457 assessed as meropenem antibacterial activity at 4 ug/ml after 16 to 20 hrs by CLSI-based microbroth dilution method"}, "[17]": {"test_system": "Klebsiella pneumoniae", "experiment": "Inhibition of KPC-2 in Klebsiella pneumoniae assessed as meropenem antibacterial activity at 4 ug/ml after 16 to 20 hrs by CLSI-based microbroth dilution method (Rvb >= […] ug/ml)"}, "[18]": {"test_system": "Klebsiella pneumoniae", "experiment": "Inhibition of KPC-2/SHV12/TEM-1 in Klebsiella pneumoniae CDC-0361 assessed as cefepime antibacterial activity at 8 ug/ml after 16 to 20 hrs by CLSI-based microbroth dilution method (reference value: […] ug/ml)"}, "[19]": {"test_system": "Pseudomonas aeruginosa", "experiment": "Inhibition of KPC-2/PDC-42 in Pseudomonas aeruginosa CDC-0356 assessed as meropenem antibacterial activity at 4 ug/ml after 16 to 20 hrs by CLSI-based microbroth dilution method (reference value: […] ug/ml)"}, "[20]": {"test_system": "Klebsiella pneumoniae", "experiment": "Inhibition of VIM-27/CTX-M-15/SHV-11/OXA-1 in Klebsiella pneumoniae CDC-0040 assessed as piperacillin antibacterial activity at 16 ug/ml after 16 to 20 hrs by CLSI-based microbroth dilution method"}, "[21]": {"test_system": "Pseudomonas aeruginosa", "experiment": "Inhibition of VIM in Pseudomonas aeruginosa CDC-0457 assessed as cefepime antibacterial activity at 8 ug/ml after 16 to 20 hrs by CLSI-based microbroth dilution method"}, "[22]": {"test_system": "Pseudomonas aeruginosa", "experiment": "Inhibition of VIM in Pseudomonas aeruginosa CDC-0457 assessed as piperacillin antibacterial activity at 16 ug/ml after 16 to 20 hrs by CLSI-based microbroth dilution method"}, "[23]": {"test_system": "Escherichia coli", "experiment": "Inhibition of NDM in Escherichia coli CDC-0452 assessed as piperacillin antibacterial activity at 16 ug/ml after 16 to 20 hrs by CLSI-based microbroth dilution method (Rvb > […] ug/ml)"}, "[24]": {"test_system": "Klebsiella pneumoniae ATCC BAA-1705", "experiment": "Inhibition of KPC-2 in Klebsiella pneumoniae ATCC BAA 1705 assessed as piperacillin antibacterial activity at 16 ug/ml after 16 to 20 hrs by CLSI-based microbroth dilution method (Rvb > […] ug/ml)"}, "[25]": {"test_system": "Klebsiella pneumoniae", "experiment": "Inhibition of OXA-232/OXA-9/TEM-1A/CTX-M-15/OXA-1 in Klebsiella pneumoniae CDC-0066 assessed as piperacillin antibacterial activity at 16 ug/ml after 16 to 20 hrs by CLSI-based microbroth dilution method (Rvb > […] ug/ml)"}, "[26]": {"experiment": "Inhibition of bacterial OXA-48 using nitrocefin as substrate preincubated for 15 mins followed by susbtrate addition and measured after 10 mins by spectrophotometric method", "parameters": "species or system Bacteria"}, "[27]": {"test_system": "Escherichia coli", "experiment": "Inhibition of NDM in Escherichia coli CDC-0452 assessed as cefepime antibacterial activity after 16 to 20 hrs by CLSI-based microbroth dilution method (reference value: […] ug/ml)"}, "[28]": {"test_system": "Klebsiella pneumoniae", "experiment": "Inhibition of KPC-2/SHV12/TEM-1 in Klebsiella pneumoniae CDC-0361 assessed as piperacillin antibacterial activity at 16 ug/ml after 16 to 20 hrs by CLSI-based microbroth dilution method (Rvb > […] ug/ml)"}, "[29]": {"experiment": "Inhibition of bacterial VIM-2 using nitrocefin as substrate preincubated for 15 mins followed by susbtrate addition and measured after 10 mins by spectrophotometric method", "parameters": "species or system Bacteria", "outline": "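Purified β-lactamase inhibition. IC50 values are the average of duplicates unless otherwise indicated.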"}, "[30]": {"test_system": "Klebsiella pneumoniae", "experiment": "Inhibition of OXA-232/OXA-9/TEM-1A/CTX-M-15/OXA-1 in Klebsiella pneumoniae CDC-0066 assessed as meropenem antibacterial activity at 4 ug/ml after 16 to 20 hrs by CLSI-based microbroth dilution method (reference value: […] ug/ml)"}, "[31]": {"test_system": "Klebsiella pneumoniae", "experiment": "Inhibition of KPC-2/SHV12/TEM-1 in Klebsiella pneumoniae CDC-0361 assessed as meropenem antibacterial activity at 4 ug/ml after 16 to 20 hrs by CLSI-based microbroth dilution method (reference value: […] ug/ml)"}, "[32]": {"test_system": "Klebsiella pneumoniae", "experiment": "Inhibition of VIM-27/CTX-M-15/SHV-11/OXA-1 in Klebsiella pneumoniae CDC-0040 assessed as meropenem antibacterial activity at 4 ug/ml after 16 to 20 hrs by CLSI-based microbroth dilution method"}, "[33]": {"experiment": "Inhibition of bacterial IMP-1 using nitrocefin as substrate preincubated for 15 mins followed by susbtrate addition and measured after 10 mins by spectrophotometric method", "parameters": "species or system Bacteria"}, "[34]": {"experiment": "Inhibition of bacterial NDM-1 using cefepime as substrate preincubated for 15 mins followed by susbtrate addition and measured after 10 mins by spectrophotometric method", "parameters": "species or system Bacteria"}, "[35]": {"experiment": "Inhibition of bacterial CMY-2 using nitrocefin as substrate preincubated for 15 mins followed by susbtrate addition and measured after 10 mins by spectrophotometric method", "parameters": "species or system Bacteria"}, "[36]": {"experiment": "Inhibition of bacterial CTX-M-15 using cefotaxime as substrate preincubated for 15 mins followed by susbtrate addition and measured after 10 mins by spectrophotometric method", "parameters": "species or system Bacteria"}, "[37]": {"experiment": "Inhibition of bacterial OXA-1 using nitrocefin as substrate preincubated for 15 mins followed by susbtrate addition and measured after 10 mins by spectrophotometric method", "parameters": "species or system Bacteria"}}, "data": [{"smiles": "NCc1ccc(CC(=O)N[C@H]2Cc3cccc(C(=O)O)c3OB2O)cc1", "values": [{"measurement": "MIC", "setting": "[1]", "result": 4, "unit": "µg/mL"}, {"measurement": "MIC", "setting": "[2]", "result": 2, "unit": "µg/mL"}, {"measurement": "MIC", "setting": "[3]", "result": 1, "unit": "µg/mL"}, {"measurement": "MIC", "setting": "[4]", "result": 2, "unit": "µg/mL"}, {"measurement": "MIC", "setting": "[5]", "result": 0.0079, "unit": "µg/mL"}, {"measurement": "MIC", "setting": "[6]", "result": 4, "unit": "µg/mL"}, {"measurement": "MIC", "setting": "[7]", "result": 1, "unit": "µg/mL"}, {"measurement": "MIC", "setting": "[8]", "result": 0.06, "unit": "µg/mL"}, {"measurement": "MIC", "setting": "[9]", "result": "> 16", "unit": "µg/mL"}, {"measurement": "IC50", "setting": "[10]", "result": 12, "unit": "nM"}, {"measurement": "MIC", "setting": "[11]", "result": 16, "unit": "µg/mL"}, {"measurement": "MIC", "setting": "[12]", "result": 4, "unit": "µg/mL"}, {"measurement": "MIC", "setting": "[13]", "result": 2, "unit": "µg/mL"}, {"measurement": "MIC", "setting": "[14]", "result": 8, "unit": "µg/mL"}, {"measurement": "IC50", "setting": "[15]", "result": 40, "unit": "nM"}, {"measurement": "MIC", "setting": "[16]", "result": "> 16", "unit": "µg/mL"}, {"measurement": "MIC", "setting": "[17]", "result": 0.5, "unit": "µg/mL"}, {"measurement": "MIC", "setting": "[18]", "result": 0.0079, "unit": "µg/mL"}, {"measurement": "MIC", "setting": "[19]", "result": 1, "unit": "µg/mL"}, {"measurement": "MIC", "setting": "[20]", "result": "> 16", "unit": "µg/mL"}, {"measurement": "MIC", "setting": "[21]", "result": 8, "unit": "µg/mL"}, {"measurement": "MIC", "setting": "[22]", "result": "> 16", "unit": "µg/mL"}, {"measurement": "MIC", "setting": "[23]", "result": 8, "unit": "µg/mL"}, {"measurement": "MIC", "setting": "[24]", "result": 2, "unit": "µg/mL"}, {"measurement": "MIC", "setting": "[25]", "result": "> 16", "unit": "µg/mL"}, {"measurement": "IC50", "setting": "[26]", "result": 1800, "unit": "nM"}, {"measurement": "MIC", "setting": "[27]", "result": 2, "unit": "µg/mL"}, {"measurement": "MIC", "setting": "[28]", "result": 0.5, "unit": "µg/mL"}, {"measurement": "IC50", "setting": "[29]", "result": 270, "unit": "nM"}, {"measurement": "MIC", "setting": "[30]", "result": 4, "unit": "µg/mL"}, {"measurement": "MIC", "setting": "[31]", "result": 0.0079, "unit": "µg/mL"}, {"measurement": "MIC", "setting": "[32]", "result": "> 16", "unit": "µg/mL"}]}, {"smiles": "O=C(O)[C@H]1/C(=C/CO)O[C@@H]2CC(=O)N21", "note": "[CLAVULANIC ACID]", "values": [{"measurement": "IC50", "setting": "[33]", "result": "> 100000", "unit": "nM"}, {"measurement": "IC50", "setting": "[34]", "result": "> 100000", "unit": "nM"}, {"measurement": "IC50", "setting": "[35]", "result": "> 100000", "unit": "nM"}, {"measurement": "IC50", "setting": "[36]", "result": 40, "unit": "nM"}, {"measurement": "IC50", "setting": "[15]", "result": 1800, "unit": "nM"}, {"measurement": "IC50", "setting": "[37]", "result": 120, "unit": "nM"}, {"measurement": "IC50", "setting": "[26]", "result": 30000, "unit": "nM"}, {"measurement": "IC50", "setting": "[29]", "result": "> 100000", "unit": "nM"}]}]}
